Source: PubChem BioAssay AID2805 (Sanford-Burnham Center for Chemical Genomics, 2010)
Among all 330,000 compounds or so, about 780 (0.24%) were called active. The entries come from a sample that favours actives as a whole. Values without a mark were called inactive.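 The calls were made as follows: active = activation factor of at least 2 at 20 µM; inactive = the rest.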

Test system: intestinal alkaline phosphatase [Mus musculus]
Assay: activators of mouse IAP, primary screen, biochemical, luminescence, uHTS (AID 2805)
Details: muIAP, CDP-Star luminescence, 30 min; at 10 µM; stronger effect = higher value; 1 = vehicle-only enzyme signal, 0 = enzyme-free wells
How it was run: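 Assay system: mouse IAP enzyme; Reagent: CDP-Star chemiluminescent phosphatase substrate; Compound: DMSO-dissolved test compounds; Incubation: 30 min, room temperature; Technique: luminescence from enzymatic CDP-Star hydrolysis; Controls: DMSO-only wells and no-enzyme negative control.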

| Structure (SMILES) | activation factor |
| --- | --- |
| S=C(NCc1ccc(Cl)cc1)NC12CC3CC(CC(C3)C1)C2 | 3.89 (active) |
| COc1cccc(NC(=O)C2C(c3ccccc3)C2(Cl)Cl)c1 (configuration not stated) | 2.76 (active) |
| CCOc1ccccc1C(=O)NC1CC2CCCC(C1)N2Cc1ccccc1 (configuration not stated) | 0.947 |
| COC(=O)c1cc(S(=O)(=O)NCC2CCN(Cc3ccc(Cl)cc3)CC2)cn1C | 1.12 |
| CCCCCCC12CCC(C(=O)O)(CC1)CC2 | 1.01 |
| Cn1cccc1C(C#N)c1ccccc1C#N (configuration not stated) | 0.962 |
| Cc1ccccc1NC(=O)NCC1CCN(Cc2cccc(Cl)c2)CC1 | 1.72 |
| COc1c(O)cccc1-c1nnn(CCC(=O)OCC(=O)c2ccccc2)n1 | 0.984 |
| CCN(C[C@H]1N[C@@](CC)(C(=O)OC)[C@H]2C(=O)N(Cc3ccccc3)C(=O)[C@@H]12)S(=O)(=O)c1ccc(C(F)(F)F)cc1 | 1.06 |
| Cc1cccc(NC(=S)NCc2ccc3[nH]c4c(c3c2)CCCC4)c1 | 2.55 (active) |
| O=C(CN1CCC(NC(=O)Nc2ccccc2)CC1)Nc1cccc([N+](=O)[O-])c1 | 1.02 |
| CCOc1ccc(C(CC(=O)O)NC(=O)C23CC4CC(CC(C4)C2)C3)cc1OC (configuration not stated) | 1.06 |
| Cc1cccc(NC(=O)Nc2cccc(Oc3c(F)c(F)c(F)c(F)c3F)c2)c1 | 3.37 (active) |
| CS(=O)(=O)Nc1ccc(C(=O)N2CCCC2)cc1 | 0.947 |
| Cc1ccc(C)c(CN2CCC(CNC(=O)Nc3ccc(C)c(F)c3)CC2)c1 | 4.63 (active) |
| O=C(Cn1ncc2c3ccccc3n(Cc3ccccc3)c2c1=O)NCCCN1CCOCC1 | 0.993 |
| CC(C)c1ccc(NC(=S)NC2CC3C=CC2C3)cc1 (configuration not stated) | 2.76 (active) |
| Cc1ccccc1NC(=O)COc1cccc2c1CCNC2=O | 0.912 |
| CN(CC(=O)N1CCN(c2ccccc2)CC1)S(=O)(=O)c1cccs1 | 0.929 |
| O=P(O)(CN1CCCCCC1)C1Cc2ccccc2C1 | 1.05 |
| S=C(NCc1ccco1)NCc1ccccc1Cl | 1.01 |
| CC(Sc1nnc(-c2ccccc2F)n1C1CC1)C(N)=O (configuration not stated) | 1 |
| O=C(O)c1cc(S(=O)(=O)Nc2ccc3cn[nH]c3c2)ccc1Br | 0.965 |
| Cc1ccc(NC(=S)NCc2ccccc2Cl)c(C)c1 | 1.27 |
| Cc1cccc(NC(=S)Nc2ccc(Cl)c(Cl)c2)c1 | 1.16 |

| Structure (SMILES) | activation factor |
| --- | --- |
| CC(NC(=O)Nc1cccc([N+](=O)[O-])c1)c1ccc2c(c1)OCO2 (configuration not stated) | 0.95 |
| CCN(CC)N=Nc1cccc(NC(C)=O)c1 | 0.943 |
| N#CC1=C(N)Oc2[nH]c(=S)[nH]c(=O)c2C12C(=O)Nc1ccccc12 (configuration not stated) | 1 |
| CC(NC(=S)Nc1ccccc1)C1COc2ccccc2O1 (configuration not stated) | 1.67 |
| Cc1cccc(C)c1NC(=O)C1(N(C(=O)c2ccccn2)c2ccc(O)cc2)CCCCC1 | 1.01 |
| O=C(NCCN1CCOCC1)Nc1cccc(Cl)c1 | 0.941 |
| O=C(NCC1CCN(Cc2ccccc2Cl)CC1)Nc1cccc(Cl)c1 | 3.53 (active) |
| O=C(c1ccc(O)cc1)c1ccc(C(=O)O)c(C(=O)O)c1 | 1.01 |
| COc1ccc(N(C)C(=O)C2CCN(S(=O)(=O)c3cccc4nsnc34)CC2)cc1 | 0.954 |
| COc1cc(CN2CCN(Cc3ccc(C)cc3)CC2)c([N+](=O)[O-])cc1OC | 0.893 |
| CCOc1ccc(C(CCc2ccccc2)NC(=O)c2ccc(OC)c(OC)c2)cc1OCC (configuration not stated) | 2.15 (active) |
| Cc1cccc(-c2oc3ccc(-c4ccc5c(c4)OCO5)cc3c2C#Cc2cncn2C)c1 | 0.937 |
| CC(C(=O)O)N1C(=O)c2cccc3cccc1c23 (configuration not stated) | 1.02 |
| Cc1cc(C(=O)NCCc2ccc(Cl)cc2)n(-c2ccccc2)n1 | 1.02 |
| O=C(CN1CCN(Cc2ccccc2)CC1)Nc1ccc(F)c(F)c1 | 1.1 |
| O=C(NCCOc1ccccc1Cl)C(=O)Nc1ccccc1 | 0.98 |
| COCCCNC(=S)NCCNc1nc2cc(C)c(C)cc2cc1C#N | 1.01 |
| Cc1cc(NC(=O)CCC(=O)N(CC(=O)NCC2CCCO2)c2ccccc2C)no1 (configuration not stated) | 0.924 |
| CCOC12CC(C)(C)CC(C)(CC3=C1C(=O)CC(C)(C)C3)C2 (configuration not stated) | 1.02 |
| CC(=O)N1CCC(N(C(=O)Nc2ccc(Cl)cc2)C(C)C)CC1 | 1.1 |
| CC(NC(=S)Nc1ccc(S(N)(=O)=O)cc1)c1ccc2c(c1)OCO2 (configuration not stated) | 1.52 |
| COC(=O)CNC(=O)c1ccc2c(c1)S(=O)(=O)c1ccccc1C2=O | 1.01 |
| Cc1c(Cl)cccc1NC(=O)Nc1ccc(C(=O)N2CCCC2)cc1 | 2 (active) |
| COc1ccc(S(=O)(=O)NCC(=O)NC2CC2)cc1OC | 0.966 |
| N#Cc1cnn2cc(CCN3CCOCC3)c(-c3ccc(F)cc3)nc12 | 0.899 |

| Structure (SMILES) | activation factor |
| --- | --- |
| CCc1cc2c(=O)n(-c3ccccc3)c(SCC(=O)O)nc2s1 | 1.03 |
| CC(C)c1ccc(NC(=O)NC2CCCCC2)cc1 | 1.77 |
| CCNS(=O)(=O)c1ccc(NC(=O)Nc2cccc(C(F)(F)F)c2)cc1 | 2.22 (active) |
| CN(Cc1ccccc1)C(=O)COC(=O)/C=C/c1ccc2c(c1)OCO2 | 0.965 |
| OCCCN1c2ccccc2Nc2nnc(-c3ccccc3)cc21 | 2.5 (active) |
| Cc1ccc(C(=O)N/C(=C\c2cn(C)c3ccccc23)C(=O)N2CCN(C)CC2)cc1 | 0.969 |
| Cc1cccc(NC(=S)NC23CN4CN(CN(C4)C2)C3)c1 | 0.962 |
| CC(=O)N1CCN(CC(=O)Nc2ccc(C)c(F)c2)CC1 | 1.06 |
| Cc1ccc(C)c(NC(=S)NNC(=S)Nc2ccc(C(C)C)cc2)c1 | 0.941 |
| COc1ccc(C(C(=O)NC2CCCC2)N(CCCO)C(=O)Cn2nnc(-c3ccc(C)o3)n2)cc1 (configuration not stated) | 1.05 |
| Cc1cc(C)cc(NC(=O)NC2CCN(CC(=O)Nc3cccc(Cl)c3C)CC2)c1 | 5.45 (active) |
| Fc1ccccc1COc1ccccc1CNCc1ccncc1 | 0.935 |
| O=C(NCc1ccccc1)c1ccc(S(=O)(=O)Nc2cccc(C(F)(F)F)c2)cc1 | 0.856 |
| COc1cc(OC)cc(-c2nc3ccccc3c(=O)n2NC(=O)c2cccnc2Cl)c1 | 0.962 |
| CCOC(=O)c1cc(C)sc1NC(=O)C1CCC1 | 1.01 |
| O=C(CCc1ccc(S(=O)(=O)NC2CCCCC2)cc1)NCc1ccccc1 | 1.18 |
| COc1ccc(CN2C3CCCC2CC(NC(=O)c2cccc(F)c2)C3)cc1 (configuration not stated) | 1.11 |
| CC(NC(=S)Nc1ccc(OC(F)F)cc1)c1ccc(F)cc1 (configuration not stated) | 2.2 (active) |
| O=C(NCc1cccnc1)c1cnc2ccccc2n1 | 0.965 |
| Cc1ccc(NC(=O)COC(=O)C2CC2)cc1S(=O)(=O)N1CCOCC1 | 1.01 |
| CC(C)CNC(=S)Nc1ccc(F)cc1 | 1.15 |
| COc1ccc(NC(=O)N(C)C[C@H]2Oc3ccc(NC(=O)C4CC4)cc3C(=O)N([C@H](C)CO)C[C@@H]2C)cc1 | 1.05 |
| CCc1ccc(NC(=O)NC(C)c2ccc3c(c2)OCO3)cc1 (configuration not stated) | 2.38 (active) |
| CCc1nn(CCCC(=O)NC(C)c2ccccc2)c(=O)c2cc3occc3n12 (configuration not stated) | 0.908 |
| c1ccc(-c2cc3c(NCC4COc5ccccc5O4)ncnc3s2)cc1 (configuration not stated) | 2.05 (active) |

| Structure (SMILES) | activation factor |
| --- | --- |
| C[C@H](CO)N1C[C@H](C)[C@@H](CN(C)C(=O)Nc2ccc3c(c2)OCO3)Oc2c(cccc2N(C)C)C1=O | 0.974 |
| CCN(C(=O)Cc1nc(N)n[nH]1)C1(C(=O)Nc2ccccc2)CCCCC1 | 1 |
| Nc1nnc(SCC(=O)NC2CCCc3ccccc32)s1 (configuration not stated) | 1 |
| CCOC(=O)c1cccc(NC(=O)CN(c2ccc(C)cc2)S(=O)(=O)c2c(C)noc2C)c1 | 1.37 |
| C#CCOCCOCCOCCNc1nc(N2CCN(C(=O)[C@H](CCCN=C(N)N)n3cc(C(N)[C@@H](C)CC)nn3)CC2)nc(N2CCN(C(=O)[C@H](CO)n3cc([C@@H](N)C(C)C)nn3)CC2)n1 (some centres not stated) | 0.988 |
| C#CCOCCOCCOCCNc1nc(N2CCN(C(=O)[C@H](C(C)C)n3cc(CCO)nn3)CC2)nc(N2CCN(C(=O)[C@H]([C@@H](C)CC)n3cc(CCCN=C(N)N)nn3)CC2)n1 | 1 |
| O=C(NCc1ccccn1)Nc1ccc(Cl)cc1 | 1.1 |
| COc1cc(NC(=O)C2=CC(c3ccc(C)cc3)=NS(=O)(=O)N2C)cc(OC)c1OC | 0.84 |
| CC(=O)N(CC(O)CO)c1c(I)c(C(=O)NCC(O)CO)c(I)c(C(=O)NCC(O)CO)c1I (configuration not stated) | 1.05 |
| COC(=O)Cc1ccc(NC(=S)NCc2ccc(Cl)cc2)cc1 | 1.52 |
| COCCNC(=O)c1ccc(S(=O)(=O)c2ccc(Cl)cc2)c(NC(C)=O)c1 | 0.896 |
| Cc1cc(=O)n2nc(N3CCCC(C(=O)N4CCN(C)CC4)C3)sc2n1 (configuration not stated) | 0.986 |
| O=c1[nH]c(CN2CCOCC2)nc2scc(-c3ccccc3)c12 | 1.04 |
| CS/C(=C\C(=O)c1ccco1)Nc1ccccc1Cl | 0.883 |
| CN(C)S(=O)(=O)c1cccc(NC(=S)NCc2ccc3c(c2)OCO3)c1 | 2.5 (active) |
| O=C(NCc1ccc2c(c1)OCO2)C12CC3CC(CC(C3)C1)C2 | 0.999 |
| Cc1ccc(C)c(S(=O)(=O)N2CCCOC2CNC(=O)C(=O)NC2CCCCC2)c1 (configuration not stated) | 1.04 |
| CCN(CC)c1nc(-c2ccccc2)cc(C(F)(F)F)c1C#N | 0.949 |
| CC(NC(=O)Nc1ccc2c(c1)OCO2)c1ccncc1 (configuration not stated) | 1.02 |
| S=C(NCCCc1ccccc1)Nc1ccc(Br)cc1 | 2.09 (active) |
| C#CCOCCOCCOCCNc1nc(N2CCN(C(=O)CCCCCCCCCCNC(=O)[C@H](CCCCN)n3cc(C)nn3)CC2)nc(N2CCN(C(=O)CCCCCCCCCCNC(=O)[C@H](CO)n3cc(CCCSC)nn3)CC2)n1 | 1.29 |
| Cc1cc(C)cc(NC(=O)NC2CCCCCCC2)c1 | 4.34 (active) |
